# The full list was thinned out, with hits kept by preference.
# Lung fibro prol = blocks proliferation of human lung fibroblasts; hit rate 1.1% among 85,000; LL 47 human lung fibroblast viability, ATP luminescence; active compounds read low; viability, % at 10 µM;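 active = viability at or below 50% in the single dose screen; inactive = viability above 50%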;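 note: compound exposure lasted 72 h before the ATP readout; 100% = median luminescence of untreated cell-only wells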
#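 Test system: LL 47 human lung fibroblasts; Quantity: 1,150 cells/well; Buffer or medium: IMEM plus 15% FBS; Dosing: tenfold compound dosing solution, DMSO at 0.1%; Timing: overnight cell rest, 72 h compound treatment at 37 °C; Detection: ATP-based CellTiter-Glo luminescent readout; Read-out basis: viability percentage against median untreated-cell control; Controls: cell-only wells, no compound.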
# PTEN del growth = growth suppressors of cells with PTEN tumor suppressor deletion | HCT116 PTEN-null viability, CellTiter-Glo, 60 h; active compounds read low | viability, % at 10 µM | hit rate 1.2% among 140,000 | AID 827;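 active = viability at or below a set limit, 4 SD under the median of all tested compounds, cut at about 3.7% in these data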;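 note: PTEN knockout HCT116 line with beta catenin targeted HCT116 as companion control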
# bCat KO growth = beta-catenin-lacking colon tumor cell growth suppression | hit rate 1.5% among 140,000 | AID 818 | HCT116 beta-catenin knockout viability, CellTiter-Glo, 60 h; active compounds read low | viability, % at 10 µM;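 active = viability at or under a set limit, the compound median less 4 SD, cut at about 6% in these data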;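 note: 0% = Hyamine 1622 control at 20 µM and 100% = untreated cell control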
# H69AR growth 86K = blocks growth of human H69AR lung tumor cells | AID 598 | hit rate 6% among 85,000 | viability, % at 10 µM | H69AR lung tumor viability, ATP luminescence, 72 h; active compounds read low;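 active = viability at or below 40%; inactive = viability above 40%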;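 note: multidrug resistant small cell line overexpressing MRP-1 efflux transporter; 100% = mean luminescence of untreated control wells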
# HUVEC prolif 384 = human endothelial cell proliferation inhibition | hit rate 1.1% among 86,000 | viability, % at 10 µM (by protocol) | HUVEC proliferation, CellTiter-Glo luminescence, 72 h; active compounds read low;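 active = viability at or below 30%; inactive = viability above 30%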;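 note: 100% = median luminescence of DMSO-only cell control wells on each plate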
# * hit, by the source's call; · = no result shown.
SMILES,Lung fibro prol,PTEN del growth,bCat KO growth,H69AR growth 86K,HUVEC prolif 384
CN1CC=C2C(C#N)=C(N)C(C#N)(C#N)[C@H](c3ccoc3)[C@H]2C1,95,69,76,56,104
CCc1cc2cc3c(cc2nc1SCC(=O)N1CCN(C(=O)c2ccco2)CC1)OCO3,93,96,98,41,86
CS(=O)(=O)NCC(c1ccco1)N1CCN(c2ccc(F)cc2)CC1 (stereo unspecified),·,95,93,·,·
COc1ccccc1NC(=O)Cn1nnc(-c2ccccc2NC(=O)c2cccs2)n1,87,55,29,30*,49
Oc1[nH]c2ccccc2c1C=Nc1ccc2c(c1)OCO2,·,81,77,·,·
Cc1ccc(-c2nc3cc(Cl)ccc3o2)cc1,98,92,94,54,88
Oc1c(CN2CCCCC2)cc(COCc2ccccc2)c2cccnc12,·,2.2*,1.7*,·,·
CN(/N=C/c1cc([N+](=O)[O-])ccc1O)c1ccccc1,·,93,98,·,·
CCOC(=O)c1ccc2nc(NC(=O)C(C)C)sc2c1,92,88,77,34*,110
Cc1ccc(S(=O)(=O)c2c(N)n(-c3ccccc3)c3nc4ccccc4nc23)cc1,·,72,79,·,·
Cc1ccc(C(=O)C(C(=O)/C=C/c2ccccc2)=C2SCCCS2)cc1,32*,3.5*,2.9*,2.3*,23*
Cc1c(Cl)ccc2sc(NC(=O)CN3C(=O)c4ccccc4C3=O)nc12,·,0.5*,0.8*,·,·
N/C(=N\c1nc2ccccc2o1)NC(=O)c1ccccc1NC(=O)c1ccccc1,70,85,72,27*,70
CCOc1ccc(OCC)c(NC(=O)CCCN2C(=S)NC(C)(C)CC2C)c1 (stereo unspecified),·,89,91,·,·
O=C(Nc1cccc(-c2nc3ccccc3o2)c1)c1ccc(N2C(=O)C3C4C=CC(C4)C3C2=O)cc1 (stereo unspecified),73,47,53,39*,58
CCSc1nnc(NC(=O)NC(C)(C(F)(F)F)C(F)(F)F)s1,·,84,86,·,·
Cc1oc2c(cc(NS(=O)(=O)c3ccc4c5c(cccc35)C(=O)N4)c3ccccc32)c1C(=O)OC(C)C,90,53,68,31*,63
O=C(Nc1ccc(F)cc1)c1ccccc1S(=O)(=O)c1ccccc1[N+](=O)[O-],·,93,95,·,·
O=C(NC1CCCCC1)N1CCC(c2nc(-c3ccc(S(=O)(=O)N4CCCC4)cc3)no2)CC1,83,50,62,30*,73
O=[N+]([O-])c1ccc2nc(/C=C/c3ccc(Cl)cc3)[nH]c2c1,·,2.8*,2.1*,·,·
C1=C(c2ccc(-c3ccccc3)cc2)Nc2ncnn2C1c1ccco1 (stereo unspecified),102,84,84,18*,82
CC(C)N1C/C(=C/c2cccnc2)C(=O)/C(=C/c2cccnc2)C1,·,58,52,·,·
Cc1cc2c(=O)n(Cc3ccco3)c(SCC(=O)N3CCCc4ccccc43)nc2s1,89,57,60,62,78
COc1ccc(CCC(=O)N2CCCSC2=Nc2ccc(C(C)=O)cc2)cc1,·,85,92,·,·
CCOC(=O)c1cnc(SCC(=O)Nc2cc(OC)cc(OC)c2)nc1N,89,85,80,81,88
SMILES,Lung fibro prol,PTEN del growth,bCat KO growth,H69AR growth 86K,HUVEC prolif 384
CCOc1ccc(/C(O)=C2/C(=O)C(=O)N(c3ncccn3)C2c2ccccc2)cc1 (stereo unspecified),·,104,98,·,·
O=C(Nc1ccc(OC(F)(F)F)cc1)Nc1cccc([N+](=O)[O-])c1,·,3.5*,2.9*,·,·
CCOc1ccccc1OCCCC(=O)Nc1sccc1C(N)=O,·,83,92,·,·
CCN1CCN(C(=S)Nc2cccc([N+](=O)[O-])c2)CC1,·,88,90,·,·
Clc1ccc(-n2nnnc2-c2cnc(-c3ccncc3)nc2-c2cccs2)cc1,92,8,61,9.8*,76
CN(C)c1ccc2c(c1)OC(N)=C(C#N)C2c1cccc(F)c1 (stereo unspecified),55,9,10,25*,31
CC(=O)n1c(Cl)c(NC(=O)CCl)c2ccccc21,64,33,33,1.5*,92
COc1cc2nc(SCc3c(C)noc3C)n(CCC3=CCCCC3)c(=O)c2cc1OC,86,48,50,27*,71
CC(Oc1ccc(Cl)cc1Cl)C(=O)Nc1ccncc1 (stereo unspecified),83,49,61,34*,81
N#CC1=C(SCC(=O)c2ccccc2)NC2=C(C(=O)CCC2)C1c1ccco1 (stereo unspecified),64,9,12,16*,44
Cc1ccc(NC(=O)CSc2nnc(-c3ccco3)c(-c3ccco3)n2)cc1,65,23,18,26*,44
O=[N+]([O-])c1ccc(O)c(/C=N/Nc2nc3ccccc3[nH]2)c1,·,5,4.2*,·,·
Nc1ccc(-c2nc3c(Cl)cc(N)cc3[nH]2)cc1,96,90,88,31*,110
COc1ccc(N(C(=O)CCl)C(C)(C(=O)Nc2c(C)cccc2C)c2ccccn2)cc1 (stereo unspecified),·,83,81,·,·
N#CC(c1cccc(Cl)c1)c1ncc(C(F)(F)F)cc1Cl (stereo unspecified),·,96,98,·,·
Cc1onc(-c2ccccc2)c1C(=O)Nc1cc(C(F)(F)F)ccc1N1CCOCC1,48*,13,13,23*,39
CCN(CC)C(=O)CNc1ccc(C(F)(F)F)cc1[N+](=O)[O-],·,88,77,·,·
COc1ccc(N(C(=O)CCl)C(C(=O)NCCc2ccccc2)c2cccs2)cc1Cl (stereo unspecified),·,0.9*,1.8*,·,·
COc1ccc(C2=CC(c3ccc(OC)c(OC)c3)n3nnnc3N2)c(OC)c1 (stereo unspecified),94,72,79,28*,114
O=C(Nc1cccnc1)/C(N=Nc1cccnc1)=C(\O)c1ccccc1,·,81,81,·,·
CCN(C(=O)CN1CCN(S(=O)(=O)c2cc(Cl)ccc2Cl)CC1)c1c(N)n(Cc2ccccc2)c(=O)[nH]c1=O,·,98,90,·,·
CCCn1c(SCC(=O)Nc2ccc3c(c2)OCCO3)nnc1-c1ccco1,·,85,87,·,·
O=C(/C=C/c1ccco1)NC(=S)Nc1ccc(O)c(-c2nc3ccccc3s2)c1,·,8,2.2*,·,·
O=C(Nc1cccnc1)c1ccc(COc2cc(Cl)ccc2Cl)o1,82,30,36,37*,50
O=C(CSc1nnc(CCCN2C(=O)c3cccc4cccc(c34)C2=O)n1-c1ccccc1)N1CCN(CCO)CC1,·,100,95,·,·
SMILES,Lung fibro prol,PTEN del growth,bCat KO growth,H69AR growth 86K,HUVEC prolif 384
CCOC(=O)Cc1c(C)nc2c(-c3ccc(Cl)cc3)c(C)[nH]n2c1=O,72,42,39,39*,64
CCOC(=O)c1ccc2c(c1)C(=O)N(C1CCCCC1)C2=O,100,106,101,94,107
Cc1nn(-c2ccccc2)c2c1C(=O)N(c1ccccc1)C(=O)C(C)(C)C2,94,91,91,79,92
Cc1ccccc1-n1nc2c(c1NC(=O)c1cc3ccccc3oc1=O)CS(=O)C2 (stereo unspecified),101,93,96,90,92
Cc1cccc(-c2nnc3n2N=C(c2ccc(Br)cc2)CS3)c1,78,·,·,52,72
C=CCSC1=N/C(=C/c2ccsc2)C(=O)N1c1ccccc1,·,85,84,·,·
O=C(NCc1ccccn1)[C@H]1C[C@@H]1[C@H](NP(=O)(c1ccccc1)c1ccccc1)c1ccccc1,·,0.6*,0.8*,·,·
Cc1c(-c2nc(N)nc(Nc3ccccc3)n2)oc2ccccc12,97,49,58,14*,62
O=C(COc1ccccc1-c1ccccc1)N/N=C/c1cccc2ccccc12,·,4,4.3*,·,·

# Bioassay records deposited in PubChem by SRMLSC.
